Assay results of several laboratories.
Each line is one published result; the experiments were not run side by side.
Sample: Caco-2

With `O=c1cc(-c2ccccc2)oc2cc(O)c(O)c(O)c12` the Papp A→B was 9.23 ×10⁻⁶ cm/s (100 µg/mL, 2 h).
`CN/C(=N/CCSCc1nc[nH]c1C)NC#N` has a Papp A→B of 0.55 ×10⁻⁶ cm/s (5 µM, 2 h).
The Papp A→B of `O=c1cc(-c2ccc(O)cc2)oc2c([C@@H]3O[C@H](CO)[C@@H](O)[C@H](O)[C@H]3O)c(O)cc(O)c12` is reported as 0.316 ×10⁻⁶ cm/s (100 µg/mL).
The Papp A→B of `COCC(=O)N1CCC[C@H](C(=O)NCc2nc(-c3ccccc3)cs2)C1` is reported as 52 ×10⁻⁶ cm/s (pH 7.4).
With `CCCCCCOC(=O)NC(=N)c1ccc(NCc2nc3cc(C(=O)N(CCC(=O)OCC)c4ccccn4)ccc3n2C)cc1` the Papp A→B was 0.0021 ×10⁻⁶ cm/s (5 µM, 2 h).
For `Cc1ccc(N(c2ccc(NC(=O)CN(C)c3ccccc3N3CCCC3=O)cc2)C(C)C)cc1`, the Papp A→B was 1.09 ×10⁻⁶ cm/s.
`CC(C)NCC(O)COc1cccc2ccccc12` (stereo not drawn) gave a Papp A→B of 29.7 ×10⁻⁶ cm/s (10 µM, 2 h).
`C[C@@H]1O[C@@H](OC[C@H]2O[C@@H](Oc3c(-c4ccc(O)c(O)c4)oc4cc(O)cc(O)c4c3=O)[C@H](O)[C@@H](O)[C@@H]2O)[C@H](O)[C@H](O)[C@H]1O` gave a Papp A→B of 0.228 ×10⁻⁶ cm/s (50 µg/mL).
`O=c1c(-c2ccc(O)cc2)coc2cc(O)ccc12` has a Papp A→B of 27.4 ×10⁻⁶ cm/s (100 µg/mL, 2 h).
The Papp A→B of `O=c1c2cc(Cl)ccc2[nH]c(=S)n1Cc1ccc(-c2nnn[nH]2)nc1` is reported as less than 0.51 ×10⁻⁶ cm/s (10 µM, 90 min, pH 7.4).
With `Cc1ncc(Cl)cc1NCc1ccc(C(=O)N[C@@H](CC2CCCC2)C(=O)NC2CC2)s1` the Papp A→B was 0.22 ×10⁻⁶ cm/s (5 µM, 2 h, pH 7.4).
The Papp A→B of `O=C(NCc1nc(-c2ccc(C(F)(F)F)cc2)cs1)[C@H]1CCCN(C(=O)CO[C@H]2CCCNC2)C1` is reported as 0.15 ×10⁻⁶ cm/s (pH 7.4).
With `C[C@@H]1O[C@@H](O[C@H]2[C@H](Oc3cc(O)c4c(c3)O[C@H](c3ccc(O)cc3)CC4=O)O[C@H](CO)[C@@H](O)[C@@H]2O)[C@H](O)[C@H](O)[C@H]1O` the Papp A→B was 21 ×10⁻⁶ cm/s (100 µg/mL, 2 h).
For `N#Cc1ccc(C[C@H](NC(=O)Nc2ccc(F)cc2)C(=O)N2CCc3ccccc32)cc1`, the Papp A→B was 49.3 ×10⁻⁶ cm/s (100 µM, 2 h).
The Papp A→B of `CCOCC(=O)N1CCC[C@H](C(=O)NCc2nc(-c3ccc(C#N)nc3)cs2)C1` is reported as 13 ×10⁻⁶ cm/s (pH 7.4).
`CCOC(=O)[C@H](CCc1ccccc1)N[C@@H](C)C(=O)N1CCC[C@H]1C(=O)O` has a Papp A→B of 0.13 ×10⁻⁶ cm/s (5 µM, 2 h).
`COCC(=O)OCc1cc2[nH]c(=S)n(Cc3cccnc3)c(=O)c2cc1Cl` has a Papp A→B of 0.2 ×10⁻⁶ cm/s (10 µM, 90 min, pH 7.4).
With `O=c1c(-c2ccc(O)cc2)coc2c([C@@H]3O[C@H](CO)[C@@H](O)[C@H](O)[C@H]3O)c(O)ccc12` the Papp A→B was 45.7 ×10⁻⁶ cm/s (100 µg/mL, 2 h).
